From ChEMBL document CHEMBL4808182, “Discovery of the Soluble Guanylate Cyclase Activator Runcaciguat (BAY 1101042)” (J Med Chem, 2021)

Columns and labels:
Cytochrome P450 1A2 = biological target: T1, Cytochrome P450 1A2 (Homo sapiens, UniProt P05177); test: Induction of CYP1A2 in human hepatocytes at > 10000 ng/ml using phenacetin as substrate incubated for 60 mins by LC-MS/MS analysis; type: ADME, cell-based, Hepatocyte; conditions: 1 h
T1 sequence (P05177 whole entry): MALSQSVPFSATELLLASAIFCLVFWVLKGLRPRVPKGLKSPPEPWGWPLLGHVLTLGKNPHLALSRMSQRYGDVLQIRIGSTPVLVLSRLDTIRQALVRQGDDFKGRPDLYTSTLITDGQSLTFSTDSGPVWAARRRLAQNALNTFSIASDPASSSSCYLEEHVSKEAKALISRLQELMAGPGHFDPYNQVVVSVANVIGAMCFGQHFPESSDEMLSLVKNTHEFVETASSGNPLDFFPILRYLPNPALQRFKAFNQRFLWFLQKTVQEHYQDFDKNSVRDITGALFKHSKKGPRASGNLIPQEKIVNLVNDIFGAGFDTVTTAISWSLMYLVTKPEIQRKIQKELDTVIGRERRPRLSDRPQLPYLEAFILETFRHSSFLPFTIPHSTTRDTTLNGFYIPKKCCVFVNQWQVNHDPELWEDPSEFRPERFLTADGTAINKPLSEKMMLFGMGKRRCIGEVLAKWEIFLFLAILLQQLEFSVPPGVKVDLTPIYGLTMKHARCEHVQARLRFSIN

Cytochrome P450 3A4 = Cytochrome P450 3A4 (Homo sapiens, UniProt P08684); test: Induction of CYP3A4 in human hepatocytes at > 10000 ng/ml using phenacetin as substrate incubated for 60 mins by LC-MS/MS analysis; type: ADME, cell-based, Hepatocyte; conditions: 1 h
Chain of Cytochrome P450 3A4 (P08684 whole entry): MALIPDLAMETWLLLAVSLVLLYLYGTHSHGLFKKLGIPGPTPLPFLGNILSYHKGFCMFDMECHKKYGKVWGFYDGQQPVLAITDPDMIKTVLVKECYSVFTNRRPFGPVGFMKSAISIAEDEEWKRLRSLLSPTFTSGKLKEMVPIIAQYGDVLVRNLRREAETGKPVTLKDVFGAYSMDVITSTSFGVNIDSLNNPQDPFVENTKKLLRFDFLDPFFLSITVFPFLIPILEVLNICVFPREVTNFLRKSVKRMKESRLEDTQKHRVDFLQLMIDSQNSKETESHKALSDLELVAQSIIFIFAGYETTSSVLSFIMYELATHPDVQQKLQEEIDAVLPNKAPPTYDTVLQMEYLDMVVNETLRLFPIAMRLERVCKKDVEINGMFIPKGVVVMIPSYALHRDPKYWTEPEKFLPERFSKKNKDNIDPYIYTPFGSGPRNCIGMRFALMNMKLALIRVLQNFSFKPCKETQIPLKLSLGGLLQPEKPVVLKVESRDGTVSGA

[1] = Clearance in Wistar rat at 0.3 mg/kg, iv measured up to 24 hrs by LC-MS analysis; type: ADME, organism-based; conditions: in vivo
Outline: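 Rats dosed iv at 0.3 mg/kg; blood clearance determined.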

[2] = Plasma clearance in iv dosed cynomolgus monkey measured up to 24 hrs by LC-MS analysis; type: ADME, organism-based, Macaca fascicularis
[3] = Plasma clearance in iv dosed Beagle dog measured up to 24 hrs by LC-MS analysis; type: ADME, organism-based, Canis lupus familiaris
[4] = biological target: T2, Guanylate cyclase soluble subunit alpha-1 (Rattus norvegicus) (UniProt P19686); test: Activation of recombinant rat sGC alpha1 subunit expressed in CHO cells assessed as induction of [32P-cGMP] formation using alpha-[32P-GTP] as substrate measured after 6 mins by luminescence assay; type: cell-based; conditions: filed as activator
T2 sequence (whole entry): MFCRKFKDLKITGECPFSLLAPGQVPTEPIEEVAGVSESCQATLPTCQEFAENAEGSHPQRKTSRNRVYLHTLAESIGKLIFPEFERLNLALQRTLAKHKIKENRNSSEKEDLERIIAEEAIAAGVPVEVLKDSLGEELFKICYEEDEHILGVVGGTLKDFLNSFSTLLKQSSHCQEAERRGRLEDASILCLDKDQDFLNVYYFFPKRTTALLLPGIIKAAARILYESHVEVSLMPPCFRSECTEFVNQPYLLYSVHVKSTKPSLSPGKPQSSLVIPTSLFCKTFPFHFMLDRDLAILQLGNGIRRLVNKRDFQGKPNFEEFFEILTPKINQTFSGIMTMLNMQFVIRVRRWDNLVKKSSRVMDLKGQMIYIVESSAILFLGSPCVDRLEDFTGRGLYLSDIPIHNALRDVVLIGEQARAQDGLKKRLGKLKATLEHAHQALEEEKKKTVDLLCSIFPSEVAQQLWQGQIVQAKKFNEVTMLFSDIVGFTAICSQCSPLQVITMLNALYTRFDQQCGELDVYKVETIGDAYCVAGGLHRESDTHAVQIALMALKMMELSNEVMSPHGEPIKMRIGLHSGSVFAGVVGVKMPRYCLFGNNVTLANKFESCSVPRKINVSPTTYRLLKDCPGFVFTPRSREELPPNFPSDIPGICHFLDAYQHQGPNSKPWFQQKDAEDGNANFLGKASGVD

[5] = biological target: T2, Guanylate cyclase soluble subunit alpha-1 (Rattus norvegicus); test: Activation of recombinant rat sGC alpha1 subunit expressed in CHO cells assessed as induction of [32P-cGMP] formation by measuring efficacy using alpha-[32P-GTP] as substrate measured after 6 mins by luminescence assay relative to control; type: cell-based
[6] = Activation of recombinant rat sGC expressed in CHO cells by luminescence assay; type: cell-based
Outline: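 Stable CHO reporter cell line overexpressing rat sGC; cGMP formation read as luminescence. EC50 from concentration–response. MEC taken as lowest concentration giving at least threefold increase in basal luminescence.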

[7] = Induction of CYP3A4 in human hepatocytes using phenacetin as substrate incubated for 60 mins by LC-MS/MS analysis; conditions: 1 h
[8] = Volume of distribution at steady state in iv dosed Beagle dog measured up to 24 hrs by LC-MS analysis; type: ADME, organism-based, Canis lupus familiaris; conditions: in vivo, read-out: Vdss
Outline: (§1)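 Three animals per species and strain received an intravenous dose. Steady-state volume of distribution (L/kg) was derived from the blood concentration–time profile, alongside blood clearance and terminal half-life.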

[9] = Volume of distribution at steady state in iv dosed Wistar rat measured up to 24 hrs by LC-MS analysis; type: ADME, organism-based; conditions: in vivo, read-out: Vdss; outline: as §1
[10] = Oral bioavailability in Beagle dog measured up to 24 hrs by LC-MS analysis; type: ADME, organism-based, Canis lupus familiaris; conditions: in vivo
[11] = Half life in iv dosed Beagle dog measured up to 24 hrs by LC-MS analysis; type: ADME, organism-based, Canis lupus familiaris; conditions: in vivo
[12] = Oral bioavailability in Wistar rat measured up to 24 hrs by LC-MS analysis; type: ADME, organism-based; conditions: in vivo
[13] = Half life in iv dosed Wistar rat measured up to 24 hrs by LC-MS analysis; type: ADME, organism-based; conditions: in vivo

## O=C(O)CCc1cccc(NC(=O)[C@H](c2ccc(CN3N=C(c4ccccc4)OCC3=O)cc2)C2CCCC2)c1
Cytochrome P450 1A2
  Activity: Not Active
Cytochrome P450 3A4
  Activity: Not Active
[1]
  clearance: 64.2 mL/min/kg
[2]
  clearance: 14.3 mL/min/kg
[3]
  clearance: 2.67 mL/min/kg
[4]
  MEC: 10 nM

## O=C(O)[C@H]1Cc2cccc(NC(=O)[C@H](c3ccc(CN4N=C(c5ccccc5)OCC4=O)cc3)C3CCCC3)c2C1
[4]
  MEC: 30 nM

## Cc1c(CCC(=O)O)cccc1NC(=O)[C@H](c1ccc(Cl)cc1)C1CCCC1
[1]
  clearance: 12.8 mL/min/kg
[5]
  Efficacy: 19%
[6]; CHO
  EC50: 0.044 µM
[4]
  MEC: 200 nM

## C[C@H]([C@H](C(=O)Nc1cc(C2(CC(=O)O)CCC2)ccc1Cl)c1ccc(Cl)cc1)C(F)(F)F
[5]
  Efficacy: 37%
[6]; CHO
  EC50: 0.005 µM
[7]
  Activity: 256 nM
[4]
  MEC: 1 nM

## O=C(Nc1cccc(CC2(C(=O)O)CC2)c1)[C@H](c1ccc(CN2N=C(c3ccccc3)OCC2=O)cc1)C1CCCC1
[1]
  clearance: 55 mL/min/kg
[2]
  clearance: 30 mL/min/kg
[3]
  clearance: 13.7 mL/min/kg
[4]
  MEC: 1 nM

## CCc1ccc([C@@H](C(=O)Nc2cc(C3(CC(=O)O)CC3)ccc2F)[C@@H](C)C(F)(F)F)cc1
[5]; filed as activator
  Efficacy: 43%
[6]; CHO
  EC50: 0.111 µM
[7]
  Activity: 31 nM
[4]
  MEC: 10 nM

## Cc1c(CCC(=O)O)cccc1NC(=O)[C@H](c1ccc(Cl)cc1)[C@@H](C)C(F)(F)F
[5]
  Efficacy: 18%
[4]
  MEC: 1000 nM

## O=C(O)c1ccc(CNC(=O)C(c2ccc(CN3N=C(c4ccccc4)OCC3=O)cc2)C2CCCC2)cc1 (racemic)
[4]
  MEC: 10 nM

## CC(C)(CCCCNC(=O)[C@H](c1ccc(CN2N=C(c3ccccc3)OCC2=O)cc1)C1CCCC1)C(=O)O
[4]
  MEC: 100 nM

## C[C@H]([C@H](C(=O)Nc1cc(CC2(C(=O)O)CC2)ccc1F)c1ccc(Cl)cc1)C(F)(F)F
[5]
  Efficacy: 34%
[4]
  MEC: 0.3 nM

## Cc1ccc(CC2(C(=O)O)CC2)cc1NC(=O)[C@H](c1ccc(Cl)cc1)[C@@H](C)C(F)(F)F
[5]; filed as activator
  Efficacy: 44%
[4]
  MEC: 3 nM

## C[C@H]([C@H](C(=O)Nc1cccc(CC2(C(=O)O)CC2)c1Cl)c1ccc(Cl)cc1)C(F)(F)F
[5]
  Efficacy: 19%
[4]
  MEC: 100 nM

## CCN(C)C(C(=O)Nc1cccc(CCC(=O)O)c1C)c1ccc(CN2N=C(c3ccccc3)OCC2=O)cc1 (stereo unspecified)
[4]
  MEC: 300 nM

## CC(C)C(CC(=O)O)c1ccc(Cl)c(NC(=O)[C@H](c2ccc(Cl)cc2)[C@@H](C)C(F)(F)F)c1 (stereo in doubt; 44a)
[6]; cho
  EC50: 0.028 µM
[7]
  Activity: 10 nM

## C[C@H]([C@H](C(=O)Nc1cc(CC2(C(=O)O)CC2)ccc1Cl)c1ccc(Cl)cc1)C(F)(F)F
[8]
  Vd: 3 L/kg
[9]
  Vd: 1.5 L/kg
[1]
  clearance: 7.67 mL/min/kg
[2]
  clearance: 4 mL/min/kg
[10]
  bioavailability: 57%
[3]
  clearance: 25 mL/min/kg
[11]
  half-life: 11 h
[12]
  bioavailability: 84%
[5]; filed as activator
  Efficacy: 63%
[4]
  MEC: 0.3 nM
[13]
  half-life: 4.3 h

## O=C(NCCCCC1(C(=O)O)CC1)[C@H](c1ccc(CN2N=C(c3ccccc3)OCC2=O)cc1)C1CCCC1
[1]
  clearance: 5.17 mL/min/kg
[2]
  clearance: 23.3 mL/min/kg
[3]
  clearance: 30 mL/min/kg
[4]
  MEC: 10 nM

## CC[C@H](C)[C@H](C(=O)Nc1cccc(CCC(=O)O)c1C)N1CCC(CN2N=C(c3ccccc3)OCC2=O)CC1
[4]
  MEC: 7 nM

## C[C@H]([C@H](C(=O)Nc1cccc(CC2(C(=O)O)CC2)c1)c1ccc(Cl)cc1)C(F)(F)F
[5]
  Efficacy: 4%
[4]
  MEC: 20 nM

## Cc1c(CCC(=O)O)cccc1NC(=O)C(c1ccc(Cn2ncccc2=O)cc1)C1CCCC1 (racemic)
[4]
  MEC: 1000 nM

## O=C(O)CCCCCNC(=O)[C@H](c1ccc(CN2N=C(c3ccccc3)OCC2=O)cc1)C1CCCC1
[4]
  MEC: 100 nM
